The text below walks through data of ChEMBL document CHEMBL1140286, “Synthesis, in vitro characterization, and radiolabeling of N,N-dimethyl-2-(2'-amino-4'-substituted-phenylthio)benzylamines: potential candidates as selective serotonin transporter radioligands” (J Med Chem, 2005).

Holding throughout (format): cell-based
In experiment [1] the target is Sodium-dependent dopamine transporter (Homo sapiens, UniProt Q01959). As to the kind of experiment: In vitro inhibition of [3H]WIN-35428 binding to human dopamine transporter expressed in canine kidney cells. The essentials:
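Membranes from MDCK cells stably expressing hDAT, grown to confluency in DMEM with 10% FBS and Geneticin, harvested in PBS/0.53 mM EDTA, homogenized, pelleted at 43 000g. Membranes (30-70 µg protein) incubated 1 h at room temperature in 42 mM sodium phosphate, 320 mM sucrose, pH 7.4, with 2.0 nM [3H]WIN 35,428; competitor 10^-13 to 10^-5 M, 12 concentrations, triplicate; GF/B filtration; Ki.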

The target in experiment [2] is Sodium-dependent noradrenaline transporter (Homo sapiens, UniProt P23975). Kind of experiment: In vitro inhibition of [3H]nisoxetine binding to norepinephrine transporter expressed in human kidney cells. The essentials: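 HEK-293 membranes stably expressing hNET (30-70 µg protein) incubated 4 h at 4 °C with [3H]nisoxetine in 53 mM Tris, 320 mM NaCl, 5.3 mM KCl, pH 7.4. Competitor dissolved in 1:1 ethanol/5 mM HCl, 12 concentrations from 10^-13 to 10^-5 M, triplicate. Cold-buffer termination, vacuum filtration on GF/B; Ki calculated from competition curves.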
Chain of Sodium-dependent noradrenaline transporter (P23975 whole entry): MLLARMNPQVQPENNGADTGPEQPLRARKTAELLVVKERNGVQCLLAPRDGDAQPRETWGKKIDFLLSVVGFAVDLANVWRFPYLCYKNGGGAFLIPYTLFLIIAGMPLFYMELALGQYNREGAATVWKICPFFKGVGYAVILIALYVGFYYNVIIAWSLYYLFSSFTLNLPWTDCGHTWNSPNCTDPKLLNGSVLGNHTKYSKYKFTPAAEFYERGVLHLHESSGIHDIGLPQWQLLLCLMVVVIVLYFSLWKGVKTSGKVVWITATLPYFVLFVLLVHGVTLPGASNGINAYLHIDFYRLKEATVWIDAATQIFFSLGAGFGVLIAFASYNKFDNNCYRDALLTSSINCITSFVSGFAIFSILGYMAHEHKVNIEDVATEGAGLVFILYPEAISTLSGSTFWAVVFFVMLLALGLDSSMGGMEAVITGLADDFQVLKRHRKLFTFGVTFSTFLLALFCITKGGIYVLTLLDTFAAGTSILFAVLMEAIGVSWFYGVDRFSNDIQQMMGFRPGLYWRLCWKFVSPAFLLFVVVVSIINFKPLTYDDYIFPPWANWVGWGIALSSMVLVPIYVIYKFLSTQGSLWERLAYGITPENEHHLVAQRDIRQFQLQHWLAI

Experiment [3] has as its target Sodium-dependent serotonin transporter (Homo sapiens, UniProt P31645). Kind of experiment: In vitro inhibition of [3H]citalopram binding to human serotonin transporter expressed in human HEK293 cells. The essentials:
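Membranes from HEK-293 cells stably expressing hSERT, grown in DMEM with 10% FBS and Geneticin. 30-70 µg membrane protein incubated 2 h at room temperature with [3H]citalopram in 53 mM Tris, 126 mM NaCl, 5.3 mM KCl, pH 7.9. Competitor at 12 concentrations, 10^-13 to 10^-5 M, in triplicate. Filtration through PEI-soaked GF/B filters; Ki from competition curves, at least two separate assays.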

Bounds are passed on as bounds.

Chain of Sodium-dependent dopamine transporter (Q01959 whole entry): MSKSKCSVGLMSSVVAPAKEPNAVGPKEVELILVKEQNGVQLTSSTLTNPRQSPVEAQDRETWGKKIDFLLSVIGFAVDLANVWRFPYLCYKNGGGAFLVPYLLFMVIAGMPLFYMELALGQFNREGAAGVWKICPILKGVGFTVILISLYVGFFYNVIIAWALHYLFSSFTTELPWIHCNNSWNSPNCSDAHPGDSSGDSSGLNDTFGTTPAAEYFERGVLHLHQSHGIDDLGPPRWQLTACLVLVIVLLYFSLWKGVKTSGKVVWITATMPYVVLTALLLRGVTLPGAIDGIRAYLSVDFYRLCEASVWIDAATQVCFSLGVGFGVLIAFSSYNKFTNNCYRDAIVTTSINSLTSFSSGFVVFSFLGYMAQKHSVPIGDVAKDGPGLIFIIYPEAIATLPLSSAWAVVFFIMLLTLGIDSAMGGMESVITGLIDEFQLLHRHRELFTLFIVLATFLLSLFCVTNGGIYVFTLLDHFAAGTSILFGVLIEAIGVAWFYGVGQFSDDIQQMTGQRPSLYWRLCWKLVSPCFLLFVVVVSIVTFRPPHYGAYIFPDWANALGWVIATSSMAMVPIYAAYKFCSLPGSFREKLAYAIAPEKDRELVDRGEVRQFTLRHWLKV
Chain of Sodium-dependent serotonin transporter (P31645 whole entry): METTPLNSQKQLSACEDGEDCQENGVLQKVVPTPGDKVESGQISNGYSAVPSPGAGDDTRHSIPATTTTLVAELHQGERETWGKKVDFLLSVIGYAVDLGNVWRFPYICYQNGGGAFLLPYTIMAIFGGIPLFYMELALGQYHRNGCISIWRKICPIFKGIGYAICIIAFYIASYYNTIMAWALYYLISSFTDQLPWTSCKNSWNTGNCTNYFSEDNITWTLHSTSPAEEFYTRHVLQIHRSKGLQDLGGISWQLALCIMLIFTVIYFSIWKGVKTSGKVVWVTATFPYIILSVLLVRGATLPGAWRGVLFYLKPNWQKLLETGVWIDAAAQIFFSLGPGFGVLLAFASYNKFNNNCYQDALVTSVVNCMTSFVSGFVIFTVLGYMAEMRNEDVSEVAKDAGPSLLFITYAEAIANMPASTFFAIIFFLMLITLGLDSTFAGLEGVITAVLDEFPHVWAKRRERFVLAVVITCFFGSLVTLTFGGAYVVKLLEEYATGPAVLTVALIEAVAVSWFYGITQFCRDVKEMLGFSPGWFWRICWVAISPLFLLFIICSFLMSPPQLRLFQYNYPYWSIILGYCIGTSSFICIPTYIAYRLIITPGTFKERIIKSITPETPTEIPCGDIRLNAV

In general, Ki refers to a dissociation constant, usually derived from enzyme kinetics or from competition with a known ligand. A higher Ki goes with a looser hold on the target. Consider `CN(C)Cc1ccccc1Sc1ccccc1N`, for which the Ki in experiment [1] stood at 279 nM; in experiment [2], 4.95 nM; in experiment [3], 1.59 nM.
Turning to `CNC(=O)c1ccccc1Sc1ccc(C)cc1[N+](=O)[O-]`, the Ki in experiment [1] came to 698 nM; in experiment [2] it was 191 nM; in experiment [3], 1.94 nM.
Taken in the same sequence, the figures for `CCc1ccc(Sc2ccccc2CNC)c(N)c1` were greater than 1000 nM, 445 nM and 2.04 nM.
As for `CN(C)Cc1ccccc1Sc1ccc(CCO)cc1N`, the Ki in experiment [1] was greater than 1000 nM; in experiment [2] it was 194 nM; in experiment [3] it was 50.6 nM.
Regarding `CN(C)Cc1ccccc1Sc1ccc(CCCF)cc1N`, the Ki is greater than 5000 nM in experiment [1], 219 nM in experiment [2] and 8.55 nM in experiment [3].
Consider `C=Cc1ccc(Sc2ccccc2CN(C)C)c(N)c1`, for which the figures for the Ki in experiment [1], in experiment [2] and in experiment [3] were 962 nM, 269 nM and 1.12 nM, respectively.
Regarding `CN(C)Cc1ccccc1Sc1ccc(I)cc1N`, the affinity in experiment [3] corresponds to a Ki of 0.013 nM.
Regarding `CCc1ccc(Sc2ccccc2CN(C)C)c(N)c1`, the values for the Ki in experiment [1], in experiment [2] and in experiment [3] were greater than 2000 nM, 370 nM and 0.49 nM, respectively.
`Cc1ccc(Sc2ccccc2CN(C)C)c(N)c1`: the inhibition constant (Ki) in experiment [1] turned out to be 532 nM; in experiment [2], 61 nM; in experiment [3] it was 0.25 nM.
On to `CN(C)Cc1ccccc1Sc1ccc(CCCO)cc1N`, for which the results for the inhibitory constant (Ki) in experiment [1], in experiment [2] and in experiment [3] were greater than 5000 nM, 108 nM and 92.3 nM, respectively.
Consider `CN(C)Cc1ccccc1Sc1ccc(CO)cc1N`, for which the Ki was greater than 1000 nM in experiment [1], 303 nM in experiment [2] and 0.57 nM in experiment [3].
For the molecule `CNC(=O)c1ccccc1Sc1ccccc1[N+](=O)[O-]`, the values for the Ki in experiment [1], in experiment [2] and in experiment [3] were 969 nM, 37.5 nM and 83.4 nM, respectively.
For `CNCc1ccccc1Sc1ccc(CO)cc1N`, the Ki in experiment [1] is greater than 1000 nM; in experiment [2] it was 484 nM; in experiment [3], 15.1 nM.
In the case of `CN(C)Cc1ccccc1Sc1ccc(CCF)cc1N`, the Ki is greater than 5000 nM in experiment [1], greater than 5000 nM in experiment [2] and 8.5 nM in experiment [3].
